Results as given in publication PMC8463269 (Acta Pharmaceutica Sinica. B, 2021).
Like-named read-outs stand apart in the source and are kept apart here. Each block holds one molecule with its values, some of them ahead of it. Where a SMILES comes first, the peptide text is derived from it. Bridges are numbered along the chain shown (N, C = ends). [ ]: non-standard residue; d: D form. S5 = C=CCCC[C@](C)(N)C(=O)O

What was measured:
[1] = biological target: hexahistidine-tagged recombinant human KRAS^G12C (human) (UniProt P01116); experiment: BLI
[2] = Circular dichroism spectroscopy, α-helicity; type: physicochemical; settings: CD, 0.3 mg/mL in 1×PBS pH 7.4, 25 °C, 190–260 nm, average of three readings
In short: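 Spectra were taken in a 1.0 mm path quartz cell with 1 nm bandwidth, 50 nm/min scan speed and 1 s response time. Peptide was also run in PBS with 50% trifluoroethanol. Spectra were converted to mean residue ellipticity (deg·cm²/dmol) versus wavelength.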

H358 cells [3] = experiment: Cell viability, CCK8 assay; type: cell-based; settings: read-out: IC50, H358 cell viability, n = 3
In short: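 H358 cells in RPMI-1640 with 10% FBS were plated overnight, then incubated with diluted series of test peptide for 24 h, or 36, 48 and 72 h. CCK8 reagent was added for 1 h at 37 °C and absorbance read at 450 nm. Mean ± SD of three independent experiments.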

[4] = Plasma stability in rat plasma; type: in vitro ADME, Sprague–Dawley rats; settings: 1300 μg/mL, 0 min, HPLC
In short: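 Heparinised blood was drawn from the femoral artery of Sprague–Dawley rats and centrifuged at 4 °C, 4000 r/min for 10 min to give plasma. Plasma spiked with test peptide was incubated at 37 °C. Aliquots were precipitated in 3 volumes of methanol–acetonitrile (50:50), vortexed and centrifuged, and the supernatant was analysed by C18 RP-HPLC with a 0.1% TFA water/acetonitrile gradient.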

KRAS^G12C protein = KRAS^G12C protein (Homo sapiens, UniProt P01116, G12C); experiment: Bio-Layer Interferometry; type: binding
In short: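 The biotinylated protein was captured on SSA sensors in an Octet RED 96. Test peptides were run at various concentrations, and KD was calculated from the binding kinetics.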

circular dichroism = settings: PBS; pH 7.4; 25 °C; 0.3 mg/mL
H358 cells [5] = experiment: Annexin V-FITC apoptosis assay by flow cytometry; type: cell-based; settings: 24 h, control 36.42%
BAX = experiment: Western blot, BAX expression in H358 cells; type: cell-based; settings: H358 cells, 0, 5, 10, 20 μmol/L, 24 h
In short: (§1)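 H358 cells treated with test peptide for 24 h were lysed on ice for 1 h in buffer with phosphatase inhibitor cocktail and PMSF. Proteins were separated by SDS-PAGE and transferred to PVDF. Membranes were incubated with primary antibody at 4 °C overnight, then HRP goat anti-rabbit IgG for 100 min, and imaged by chemiluminescence. GAPDH was probed alongside.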

H358 cells [6] = experiment: Cell cycle analysis by flow cytometry; type: cell-based; settings: 24-h treatment, highest concentration of the series, control 16.76%
BCL-2 = experiment: Western blot, BCL-2 expression in H358 cells; type: cell-based; settings: H358 cells, 0, 5, 10, 20 μmol/L, 24 h
In short: as §1

[7] = test system: cyclin-dependent kinase 1 (CDK1); experiment: Western blot, CDK1 expression in H358 cells; type: cell-based; settings: H358 cells, 0, 5, 10, 20 μmol/L, 24 h
In short: as §1

caspase 3 = experiment: Western blot, caspase 3 expression in H358 cells; type: cell-based; settings: H358 cells, 0, 5, 10, 20 μmol/L, 24 h
In short: as §1

trypsin = experiment: Enzymatic degradation by trypsin; type: in vitro ADME; settings: 150 μg/mL peptide, 3 μg/mL trypsin, NH4HCO3 buffer, 37 °C, HPLC, n = 3
In short: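 Test peptide was digested with trypsin or chymotrypsin (peptide:enzyme weight ratio 50:1) in NH4HCO3 buffer at 37 °C. Samples were taken at 0, 30 min and 1, 2, 6, 12 and 24 h and quenched with 1% (v/v) formic acid. Analysis was by C18 RP-HPLC with a 0.1% TFA water/acetonitrile gradient (20→90% B over 30 min, 1 mL/min).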

cyclin B1 = experiment: Western blot, cyclin B1 expression in H358 cells; type: cell-based; settings: H358 cells, 0, 5, 10, 20 μmol/L, 24 h
In short: as §1

koff [1]: 0.862 s⁻¹
Molecule: SAH-SOS1A (peptide 1)

Molecule: CC[C@H](C)[C@H](NC(=O)CNC(=O)[C@H](Cc1ccccc1)NC(=O)[C@H](Cc1ccccc1)NC(=O)[C@H](CCCNC(=N)N)NC(=O)[C@H](CCCNC(=N)N)NC(C)=O)C(=O)N[C@@]1(C)CCCC=CCCC[C@@](C)(C(=O)N[C@@H](CC(C)C)C(=O)N[C@@H](CCCCN)C(=O)N[C@H](C(=O)N[C@@H](CCC(=O)O)C(=O)N[C@@H](CCC(=O)O)C(=O)NCC(=O)N[C@@H](CC(N)=O)C(N)=O)[C@@H](C)O)NC(=O)[C@H](CC(N)=O)NC(=O)[C@H]([C@@H](C)O)NC(=O)[C@H](CC(C)C)NC1=O [Peptide 1, reference compound]
α-helicity in PBS [2]: 16.20%
IC50 (H358 cells [3]; CCK8, 24-h incubation): 21.2 µM
plasma stability, characteristic peak in the chromatogram [4]: No characteristic peaks were observed
Kd (KRAS^G12C protein): 58.3 µM
kon (KRAS^G12C protein): 14800 M⁻¹ s⁻¹

Molecule: CC[C@H](C)[C@H](NC(=O)CNC(=O)[C@H](Cc1ccccc1)NC(C)=O)C(=O)N[C@@]1(C)CCCC=CCCC[C@@](C)(C(=O)N[C@@H](CC(C)C)C(=O)N[C@@H](CCCCN)C(=O)N[C@H](C(N)=O)[C@@H](C)O)NC(=O)[C@H](CC(N)=O)NC(=O)[C@H]([C@@H](C)O)NC(=O)[C@H](CC(C)C)NC1=O [Peptide 3] (Ac-FGI[S5]LTN[S5]LKT-NH2; staple 4-8)
α-helicity in PBS [2]: 18.93%
IC50 (H358 cells [3]; CCK8, 24-h incubation): 15.7 µM
IC50 (H358 cells [3]; CCK8, 36-h incubation): 7.55 µM
IC50 (H358 cells [3]; CCK8, 48-h incubation): 5.75 µM
IC50 (H358 cells [3]; CCK8, 72-h incubation): 6.68 µM
helicity (circular dichroism): 18.9%
proportion of apoptotic cells (Q2 + Q3) (H358 cells [5]; 2.5 μmol/L): 56.63%
proportion of apoptotic cells (Q2 + Q3) (H358 cells [5]; 10 μmol/L): 61.40%
proportion of apoptotic cells (Q2 + Q3) (H358 cells [5]; 20 μmol/L): 70.70%
pro-apoptotic BAX protein expression (BAX): insignificant effect
percentage of cells in the G2/M (H358 cells [6]): 49.79%
anti-apoptotic BCL-2 protein expression (BCL-2): obviously inhibited
CDK1 expression [7]: significantly downregulated
kon (KRAS^G12C protein): 4600 M⁻¹ s⁻¹
caspase 3 expression (caspase 3): increased
percentage of trypsin hydrolysate (g) of the peptide (trypsin; 12 h): 78%
percentage of trypsin hydrolysate (g) of the peptide (trypsin; 24 h): 34%
cyclin B1 expression (cyclin B1): significantly downregulated

Molecule: CC[C@H](C)[C@H](NC(C)=O)C(=O)N[C@@]1(C)CCCC=CCCC[C@@](C)(C(=O)N[C@@H](CC(C)C)C(=O)N[C@@H](CCCCN)C(=O)N[C@H](C(N)=O)[C@@H](C)O)NC(=O)[C@H](CC(N)=O)NC(=O)[C@H]([C@@H](C)O)NC(=O)[C@H](CC(C)C)NC1=O [Peptide 7] (Ac-I[S5]LTN[S5]LKT-NH2; staple 2-6)
α-helicity in PBS [2]: 17.90%
Kd (KRAS^G12C protein): 87.2 µM
kon (KRAS^G12C protein): 64.7 M⁻¹ s⁻¹

Molecule: CC[C@H](C)[C@H](NC(=O)CNC(=O)[C@H](Cc1ccccc1)NC(=O)[C@H](Cc1ccccc1)NC(C)=O)C(=O)N[C@@]1(C)CCCC=CCCC[C@@](C)(C(=O)N[C@@H](CC(C)C)C(=O)N[C@@H](CCCCN)C(=O)N[C@H](C(=O)N[C@@H](CCC(=O)O)C(N)=O)[C@@H](C)O)NC(=O)[C@H](CC(N)=O)NC(=O)[C@H]([C@@H](C)O)NC(=O)[C@H](CC(C)C)NC1=O [Peptide 2] (Ac-FFGI[S5]LTN[S5]LKTE-NH2; staple 5-9)
Kd (KRAS^G12C protein): 21.7 µM
kon (KRAS^G12C protein): 43600 M⁻¹ s⁻¹

Molecule: CC[C@H](C)[C@H](NC(=O)CNC(=O)[C@H](Cc1ccccc1)NC(C)=O)C(=O)N[C@@]1(C)CCCC=CCCC[C@@](C)(C(N)=O)NC(=O)[C@H](CC(N)=O)NC(=O)[C@H]([C@@H](C)O)NC(=O)[C@H](CC(C)C)NC1=O [Peptide 10] (Ac-FGI[S5]LTN[S5]-NH2; staple 4-8)
Kd (KRAS^G12C protein): 131 µM
kon (KRAS^G12C protein): 294 M⁻¹ s⁻¹

Molecule: CC[C@H](C)[C@H](NC(=O)CNC(C)=O)C(=O)N[C@@]1(C)CCCC=CCCC[C@@](C)(C(=O)N[C@@H](CC(C)C)C(=O)N[C@@H](CCCCN)C(N)=O)NC(=O)[C@H](CC(N)=O)NC(=O)[C@H]([C@@H](C)O)NC(=O)[C@H](CC(C)C)NC1=O [Peptide 4] (Ac-GI[S5]LTN[S5]LK-NH2; staple 3-7)
Kd (KRAS^G12C protein): 25 µM
kon (KRAS^G12C protein): 97.6 M⁻¹ s⁻¹

kon (KRAS^G12C protein): 3.22 M⁻¹ s⁻¹
Molecule: CC(=O)N[C@@]1(C)CCCC=CCCC[C@@](C)(C(N)=O)NC(=O)[C@H](CC(N)=O)NC(=O)[C@H]([C@@H](C)O)NC(=O)[C@H](CC(C)C)NC1=O [Peptide 6] (Ac-[S5]LTN[S5]-NH2; staple 1-5)

Molecule: CC[C@H](C)[C@H](NC(=O)CNC(=O)[C@H](Cc1ccccc1)NC(C)=O)C(=O)N[C@@]1(C)CCCC=CCCC[C@@](C)(C(=O)N[C@@H](CC(C)C)C(N)=O)NC(=O)[C@H](CC(N)=O)NC(=O)[C@H]([C@@H](C)O)NC(=O)[C@H](CC(C)C)NC1=O [Peptide 9] (Ac-FGI[S5]LTN[S5]L-NH2; staple 4-8)
Kd (KRAS^G12C protein): 64.9 µM
kon (KRAS^G12C protein): 1630 M⁻¹ s⁻¹

kon (KRAS^G12C protein): 3.12 M⁻¹ s⁻¹
Kd (KRAS^G12C protein; BLI, dissociation rate constant): 1.06 s⁻¹
Molecule: CC[C@H](C)[C@H](NC(C)=O)C(=O)N[C@@]1(C)CCCC=CCCC[C@@](C)(C(=O)N[C@@H](CC(C)C)C(N)=O)NC(=O)[C@H](CC(N)=O)NC(=O)[C@H]([C@@H](C)O)NC(=O)[C@H](CC(C)C)NC1=O [Peptide 5] (Ac-I[S5]LTN[S5]L-NH2; staple 2-6)

Molecule: CC(=O)N[C@@]1(C)CCCC=CCCC[C@@](C)(C(=O)N[C@@H](CC(C)C)C(=O)N[C@@H](CCCCN)C(=O)N[C@H](C(N)=O)[C@@H](C)O)NC(=O)[C@H](CC(N)=O)NC(=O)[C@H]([C@@H](C)O)NC(=O)[C@H](CC(C)C)NC1=O [Peptide 8] (Ac-[S5]LTN[S5]LKT-NH2; staple 1-5)
Kd (KRAS^G12C protein): 29.1 µM
kon (KRAS^G12C protein): 1750 M⁻¹ s⁻¹
